ChEMBL document CHEMBL1122273, “5-sulfamoylorthanilic acids, a sulfonamide series with salidiuretic activity” (J Med Chem, 1983)
Calls of active or inactive are those of the source. The rule behind the calls is not given here.

Tests used:
[1] = species on record: Rattus norvegicus; test: Diuretic activity in the rats, determined by a modified Lipschitz test; assay type: functional, Urine
Outline: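 Modified Lipschitz test: rats deprived of water 24 h, grouped in threes of similar weight in diuresis funnels. Oral dose of 50 mg/kg, suspended in 2% starch solution, by stomach tube.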

[2] = species on record: Rattus norvegicus; test: Saluretic activity in the rat measured as concentration of chloride in urine; assay type: functional
Outline: (§1)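 Rats deprived of food 24 h, water ad libitum, dosed 50 mg/kg by stomach tube as suspension in 2% starch, no extra water load. Groups of three in diuresis funnels; urine over first 5 h collected. Na⁺ and K⁺ by flame photometry, Cl⁻ argentometrically; expressed as mequiv/kg.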

[3] = (§2) It is the ratio, measured as saluretic activity in the dog as concentration of Na+ in urinary excretion (dose 1.56 mg/Kg, po) to that of K; assay type: functional, Urine
Outline: (§3)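 Trained male beagles, fasted 24 h with tap water ad libitum. Bladder emptied by catheter, then 20 mL/kg tap water by stomach tube, with 4 mL/kg water at each hourly catheterization up to 8 h. The first 2 h of urine served as control. Oral dosing came after the second catheterization, and 1–6 h urine was pooled. Na⁺ and K⁺ were measured by flame photometry, Cl⁻ argentometrically, in mequiv/kg.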

[4] = species on record: Rattus norvegicus; test: Saluretic activity in the rat measured as concentration of Na+ in urine; assay type: functional; outline: as §1
[5] = It is the ratio, measured as saluretic activity in the dog as concentration of Cl- in urinary excretion (dose 1.56 mg/Kg, po) to that of (Na+)+(K+); assay type: functional, Urine; outline: as §3
[6] = system: Canis familiaris; test: Saluretic activity in the dog measured as concentration of Na+ in urinary excretion (2 animals/dose) at (dose 1.56 mg/Kg, po); assay type: functional, Canis lupus familiaris, Urine
Outline: (§4)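 Male beagles trained to rest on a table and to accept stomach tube and catheter. Food withdrawn 24 h before, tap water ad libitum. Bladder emptied by catheter, then 20 mL/kg tap water by stomach tube. Catheterized hourly up to 8 h with 4 mL/kg water orally each time; first 2 h urine served as control. Oral dosing after second catheterization. Pooled 1–6 h urine; Na⁺/K⁺ by flame photometry, Cl⁻ argentometrically.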

[7] = system: Canis familiaris; test: Saluretic activity in the dog measured as concentration of Cl - in urinary excretion (2 animals/dose) at (dose 1.56 mg/Kg, po); assay type: functional, Canis lupus familiaris, Urine
Outline: (§5)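 Male beagles trained to the procedures, food withdrawn 24 h before, tap water ad libitum. Bladder emptied by catheter, then 20 mL/kg tap water by stomach tube, plus 4 mL/kg orally at each hourly catheterization up to 8 h. The first 2 h of urine served as control. Compound given orally after the second catheterization. Urine from 1–6 h post-dose pooled; Na⁺ and K⁺ by flame photometry, Cl⁻ argentometrically, in mequiv/kg.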

[8] = system: Canis familiaris; test: Diuretic activity in the dog (2 animals/dose) at (dose 1.56 mg/Kg), when administered perorally; assay type: functional, Canis lupus familiaris, Urine; outline: as §3
[9] = species on record: Rattus norvegicus; test: Saluretic activity in the rat measured as concentration of K+ in urine; assay type: functional; outline: as §1
[10] = system: Canis familiaris; test: Saluretic activity in the dog measured as concentration of K+ in urinary excretion (2 animals/dose) (dose 1.56 mg/kg, p.o.); assay type: functional, Canis lupus familiaris, Urine; settings: route oral; outline: as §5
[11] = system: Canis familiaris; test: Saluretic activity in the dog measured as concentration of K+ in urinary excretion (2 animals/dose) at (dose 1.56 mg/Kg, po); assay type: functional, Canis lupus familiaris, Urine; outline: as §4
[12] = It is the ratio, measured as saluretic activity in the dog as concentration of Na+ in urinary excretion (dose 0.1 mg/Kg, po) to that of K; assay type: functional, Urine; outline: as §3
[13] = It is the ratio, measured as saluretic activity in the dog as concentration of Cl- in urinary excretion (dose 0.1 mg/Kg, po) to that of (Na+)+(K+); assay type: functional, Urine; outline: as §3
[14] = system: Canis familiaris; test: Saluretic activity in the dog measured as concentration of Cl - in urinary excretion (2 animals/dose) at (dose 0.1 mg/Kg, po); assay type: functional, Canis lupus familiaris, Urine; outline: as §5
[15] = system: Canis familiaris; test: Salidiuretic activity on the basis of the 1.56 mg/Kg po dog assay; compound was highly active; assay type: functional, organism-based; settings: Canis lupus familiaris; Urine
[16] = system: Canis familiaris; test: Saluretic activity in the dog measured as concentration of Na+ in urinary excretion (2 animals/dose) at (dose 0.1 mg/Kg, po); assay type: functional, Canis lupus familiaris, Urine; outline: as §4
[17] = system: Canis familiaris; test: Saluretic activity in the dog measured as concentration of K+ in urinary excretion (2 animals/dose) at (dose 0.1 mg/Kg, po); assay type: functional, Canis lupus familiaris, Urine; outline: as §5
[18] = system: Rattus norvegicus; test: Salidiuretic activity on the basis of the 50 mg/kg po rat assay; compound was highly active; assay type: functional, organism-based; set-up: dose 50 mg/kg; settings: Urine
[19] = system: Canis familiaris; test: Diuretic activity in the dog (2 animals/dose) at (dose 0.1 mg/Kg), when administered perorally; assay type: functional, Canis lupus familiaris, Urine; outline: as §3
[20] = system: Canis familiaris; test: Saluretic activity in the dog measured as concentration of K+ in urinary excretion (2 animals/dose) at (dose 6.25 mg/Kg, po); assay type: functional, Canis lupus familiaris, Urine; outline: as §4
[21] = system: Canis familiaris; test: as §2; assay type: functional, Canis lupus familiaris, Urine; outline: as §3
[22] = system: Canis familiaris; test: Diuretic activity in the dog (2 animals/dose) at (dose 6.25 mg/Kg), when administered perorally; assay type: functional, Canis lupus familiaris, Urine; outline: as §3
[23] = It is the ratio, measured as saluretic activity in the dog as concentration of Cl- in urinary excretion (dose 6.25 mg/Kg, po) to that of (Na++K+); assay type: functional, Urine; outline: as §3
[24] = It is the ratio, measured as saluretic activity in the dog as concentration of Cl- in urinary excretion (dose 0.4 mg/Kg, po) to that of (Na++K+); assay type: functional, Urine; outline: as §3
[25] = system: Canis familiaris; test: Saluretic activity in the dog measured as concentration of Na+ in urinary excretion (2 animals/dose) at (dose 6.25 mg/Kg, po); assay type: functional, Canis lupus familiaris, Urine; outline: as §4
[26] = system: Canis familiaris; test: Diuretic activity in the dog (2 animals/dose) at (dose 0.4 mg/Kg), when administered perorally; assay type: functional, Canis lupus familiaris, Urine; outline: as §3
[27] = system: Canis familiaris; test: Saluretic activity in the dog measured as concentration of Cl - in urinary excretion (2 animals/dose) at (dose 6.25 mg/Kg, po); assay type: functional, Canis lupus familiaris, Urine; outline: as §5
[28] = system: Canis familiaris; test: Saluretic activity in the dog measured as concentration of K+ in urinary excretion (2 animals/dose) at (dose 0.4 mg/Kg, po); assay type: functional, Canis lupus familiaris, Urine; outline: as §5
[29] = system: Canis familiaris; test: Saluretic activity in the dog measured as concentration of Cl - in urinary excretion (2 animals/dose) at (dose 0.4 mg/Kg, po); assay type: functional, Canis lupus familiaris, Urine; outline: as §5
[30] = It is the ratio, measured as saluretic activity in the dog as concentration of Cl- in urinary excretion (dose 1.56 mg/Kg, po) to that of (Na++K+); assay type: functional, Urine; outline: as §3
[31] = It is the ratio, measured as saluretic activity in the dog as concentration of Cl- in urinary excretion (dose 0.1 mg/Kg, po) to that of (Na++K+); assay type: functional, Urine; outline: as §3
[32] = system: Canis familiaris; test: Saluretic activity in the dog measured as concentration of Na+ in urinary excretion (2 animals/dose) at (dose 0.4 mg/Kg, po); assay type: functional, Canis lupus familiaris, Urine; outline: as §4
[33] = It is the ratio, measured as saluretic activity in the dog as concentration of Na+ in urinary excretion (dose 0.4 mg/Kg, po) to that of K; assay type: functional, Urine; outline: as §3
[34] = It is the ratio, measured as saluretic activity in the dog as concentration of Na+ in urinary excretion (dose 6.25 mg/Kg, po) to that of K; assay type: functional, Urine; outline: as §3

Q: With `CCCC[S+]([O-])c1cc(NCc2ccco2)c(S(=O)(=O)[O-])cc1S(N)(=O)=O.[Na+]` (stereo not drawn) as the compound, how does the Diuretic activity [1] read?
A: 1 mL/kg

Q: What about the Saluretic activity [2] of the same compound?
A: 1.4 m equiv 5hr-1 kg-1

Q: And the Ratio [3]?
A: 3

Q: And the Saluretic activity [4]?
A: 0.9 m equiv 5hr-1 kg-1

Q: What about the Ratio [5] of the same compound?
A: 1

Q: What about the Saluretic activity [6] of the same compound?
A: 0.89 m equiv 6hr-1 kg-1

Q: What about the Saldiuretic activity [7] of the same compound?
A: 1.43 m equiv 6hr-1 kg-1

Q: And the Diuretic activity [8]?
A: 34.9 ml kg-1 6hr-1

Q: And the Saluretic activity [9]?
A: 1 m equiv 5hr-1 kg-1

Q: What about the Saldiuretic activity [10] of the same compound?
A: 0.35 (m equiv) 6hr-1 kg-1

Q: Which Saluretic activity [11] does the source give for `NS(=O)(=O)c1cc(S(=O)(=O)[O-])c(NCc2cccs2)cc1S(=O)(=O)C1CCCCC1.[Na+]` here?
A: 1.05 m equiv 6hr-1 kg-1

Q: What about the Ratio [12] of the same compound?
A: 7.7

Q: And the Diuretic activity [1]?
A: 4 mL/kg

Q: And the Ratio [13]?
A: 1

Q: And the Saluretic activity [2]?
A: 8.7 m equiv 5hr-1 kg-1

Q: What about the Ratio [3] of the same compound?
A: 5.1

Q: And the Saluretic activity [4]?
A: 7.3 m equiv 5hr-1 kg-1

Q: What about the Ratio [5] of the same compound?
A: 1

Q: And the Saldiuretic activity [14]?
A: 3.54 m equiv 6hr-1 kg-1

Q: What about the Saldiuretic activity [15] of the same compound?
A: Active

Q: What about the Saluretic activity [16] of the same compound?
A: 3.18 m equiv 6hr-1 kg-1

Q: And the Saldiuretic activity [17]?
A: 0.41 m equiv 6hr-1 kg-1

Q: And the Saluretic activity [6]?
A: 5.4 m equiv 6hr-1 kg-1

Q: And the Saldiuretic activity [18]?
A: Active

Q: And the Saldiuretic activity [7]?
A: 6.39 m equiv 6hr-1 kg-1

Q: What about the Diuretic activity [8] of the same compound?
A: 66.7 ml kg-1 6hr-1

Q: What about the Diuretic activity [19] of the same compound?
A: 47.4 ml kg-1 6hr-1

Q: What about the Saluretic activity [9] of the same compound?
A: 2.2 m equiv 5hr-1 kg-1

Q: For `NS(=O)(=O)c1cc(S(=O)(=O)[O-])c(NCc2ccco2)cc1S(=O)(=O)C1CCCCC1.[Na+]`, which Saldiuretic activity [11] is on record?
A: 1.14 m equiv 6hr-1 kg-1

Q: And the Saldiuretic activity [20]?
A: 1.16 m equiv 6hr-1 kg-1

Q: And the Ratio [12]?
A: 3.7

Q: What about the Diuretic activity [1] of the same compound?
A: 2.8 mL/kg

Q: And the Saluretic activity [2]?
A: 9.1 m equiv 5hr-1 kg-1

Q: And the Ratio [21]?
A: 4.7

Q: And the Diuretic activity [22]?
A: 73.5 ml kg-1 6hr-1

Q: And the Ratio [23]?
A: 1

Q: And the Ratio [24]?
A: 1

Q: And the Saluretic activity [25]?
A: 5.5 m equiv 6hr-1 kg-1

Q: And the Saluretic activity [4]?
A: 8.2 m equiv 5hr-1 kg-1

Q: And the Diuretic activity [26]?
A: 59 ml kg-1 6hr-1

Q: What about the Saldiuretic activity [27] of the same compound?
A: 6.83 m equiv 6hr-1 kg-1

Q: And the Saluretic activity [28]?
A: 0.82 m equiv 6hr-1 kg-1

Q: And the Saldiuretic activity [29]?
A: 4.43 m equiv 6hr-1 kg-1

Q: What about the Saldiuretic activity [14] of the same compound?
A: 2.49 m equiv 6hr-1 kg-1

Q: And the Ratio [30]?
A: 0.95

Q: And the Saldiuretic activity [15]?
A: Active

Q: And the Saluretic activity [16]?
A: 1.95 m equiv 6hr-1 kg-1

Q: What about the Saldiuretic activity [17] of the same compound?
A: 0.53 m equiv 6hr-1 kg-1

Q: And the Saluretic activity [6]?
A: 5.38 m equiv 6hr-1 kg-1

Q: What about the Saldiuretic activity [18] of the same compound?
A: Active

Q: What about the Ratio [31] of the same compound?
A: 1

Q: What about the Saldiuretic activity [7] of the same compound?
A: 6.15 m equiv 6hr-1 kg-1

Q: And the Saluretic activity [32]?
A: 3.71 m equiv 6hr-1 kg-1

Q: What about the Diuretic activity [8] of the same compound?
A: 66.7 ml kg-1 6hr-1

Q: And the Diuretic activity [19]?
A: 44.7 ml kg-1 6hr-1

Q: What about the Ratio [33] of the same compound?
A: 4.5

Q: And the Ratio [34]?
A: 4.7

Q: And the Saluretic activity [9]?
A: 2.3 m equiv 5hr-1 kg-1
